Source: ChEMBL document CHEMBL3392981, “Synthesis and pharmacological evaluation of dual acting ligands targeting the adenosine A2A and dopamine D2 receptors for the potential treatment of Parkinson's disease” (J Med Chem, 2015)

Tests used:
[1] = biological target: Adenosine receptor A2a (Homo sapiens, UniProt P29274); experiment: Inhibition of human adenosine A2A receptor expressed in FlpIn-CHO cells assessed as inhibition of NECA-induced cAMP accumulation incubated for 30 mins by fluorescence assay; assay type: functional, cell-based
Sequence of Adenosine receptor A2a (P29274 whole entry): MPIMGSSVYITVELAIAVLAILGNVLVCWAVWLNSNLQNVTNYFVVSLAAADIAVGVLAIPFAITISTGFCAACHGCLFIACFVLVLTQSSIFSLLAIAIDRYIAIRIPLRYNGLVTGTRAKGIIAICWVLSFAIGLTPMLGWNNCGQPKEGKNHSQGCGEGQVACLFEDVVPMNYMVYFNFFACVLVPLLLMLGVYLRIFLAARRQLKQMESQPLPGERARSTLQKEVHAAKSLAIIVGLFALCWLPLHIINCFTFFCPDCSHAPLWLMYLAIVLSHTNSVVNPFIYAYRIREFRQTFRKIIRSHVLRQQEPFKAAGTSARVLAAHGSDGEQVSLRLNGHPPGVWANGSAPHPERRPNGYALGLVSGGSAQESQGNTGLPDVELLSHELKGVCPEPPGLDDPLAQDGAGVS

[2] = biological target: T1, D(2) dopamine receptor (Homo sapiens, UniProt P14416); experiment: Agonist activity at human dopamine D2L receptor expressed in CHO cell membranes incubated for 1 hr by [35S]GTPgammaS binding assay; assay type: functional; settings: for pEC50: cho
T1 sequence (P14416 whole entry): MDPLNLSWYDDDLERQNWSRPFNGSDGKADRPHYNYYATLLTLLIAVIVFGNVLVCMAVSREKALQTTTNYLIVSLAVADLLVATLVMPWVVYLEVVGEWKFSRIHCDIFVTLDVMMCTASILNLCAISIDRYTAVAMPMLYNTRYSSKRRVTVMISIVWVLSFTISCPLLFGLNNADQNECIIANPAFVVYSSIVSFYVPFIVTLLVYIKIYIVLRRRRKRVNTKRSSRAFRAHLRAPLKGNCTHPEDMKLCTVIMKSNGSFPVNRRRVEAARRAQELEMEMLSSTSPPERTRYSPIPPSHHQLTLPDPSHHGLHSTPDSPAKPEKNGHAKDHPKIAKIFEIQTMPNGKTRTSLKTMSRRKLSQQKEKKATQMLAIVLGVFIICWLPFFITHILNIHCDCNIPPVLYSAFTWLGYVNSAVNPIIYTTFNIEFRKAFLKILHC

[3] = biological target: T1, D(2) dopamine receptor; experiment: Agonist activity at human dopamine D2L receptor expressed in CHO cell membranes incubated for 1 hr by [35S]GTPgammaS binding assay relative to 100 uM quinelorane; assay type: functional
[4] = Fraction unbound in Wistar Han rat brain at 5 uM incubated for 4 hrs by dialysis and LC-MS/MS method; assay type: ADME, tissue-based
Outline: (§1)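 Blood and brain tissue were taken from Wistar Han rat and tested in vitro. Percent fraction unbound was determined in each matrix (undiluted Fu). The brain:blood partition ratio (Kbb) was derived as an in vitro predictor of CNS penetration. Runs were in triplicate, and values are reported as mean ± SD.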

[5] = Blood-brain partition ratio in Wistar Han rat at 5 uM incubated for 4 hrs by dialysis and LC-MS/MS method; assay type: ADME, tissue-based; settings: in vitro; outline: as §1
[6] = Fraction unbound in Wistar Han rat blood at 5 uM incubated for 4 hrs by dialysis and LC-MS/MS method; assay type: ADME, tissue-based; outline: as §1

Row | Compound | IC50 ([1]; read-out: IC50) [nM] | IC50 ([1]; read-out: pIC50 (converted)) [nM] | EC50 [2] [nM] | pEC50 [2] | Emax [3] [%] | fraction unbound at 4 h, 5 µM [4] | Kbb [5] | fraction unbound at 4 h, 5 µM [6]
1 | CCCN(CCc1cccc2c1CC(=O)N2)c1nc(N)n2nc(-c3ccco3)nc2n1 | 32 | 32.4 | > 100000 | < 4 | – | – | – | –
2 | CCCN(CCCNC(=O)CCCCCCCCCCCNC(=O)CCCOc1ccc(CCNc2nc(N)n3nc(-c4ccco4)nc3n2)cc1)CCc1cccc2c1CC(=O)N2 | 1070 | 1070 | 1400 | – | 38 | – | – | –
3 | CCCN(CCCNC(=O)CCCCCCCCCCCNC(=O)OC(C)(C)C)CCc1cccc2c1CC(=O)N2 | > 100000 | – | 114 | – | 66 | – | – | –
4 | COC(=O)CCCCCCCCCCCNC(=O)CCCOc1ccc(CCNc2nc(N)n3nc(-c4ccco4)nc3n2)cc1 | 437 | 437 | > 100000 | < 4 | – | – | – | –
5 | Nc1nc(NC2CCN(CCc3cccc4c3CC(=O)N4)CC2)nc2nc(-c3ccco3)nn12 | 1510 | 1510 | > 100000 | < 4 | – | – | – | –
6 | CCCN(CCCNC(=O)CCCCCCCNC(=O)CCCOc1ccc(CCNc2nc(N)n3nc(-c4ccco4)nc3n2)cc1)CCc1cccc2c1CC(=O)N2 | 41 | 40.7 | 501 | – | 77 | – | – | –
7 | Nc1nc(NCCc2ccc(O)cc2)nc2nc(-c3ccco3)nn12 [ZM-241385] | – | – | > 100000 | < 4 | – | 0.0849 | 0.76 | 0.0647
8 | Nc1nc(NCCc2ccc(Oc3nc(Cl)nc(N4CCOCC4)n3)cc2)nc2nc(-c3ccco3)nn12 | 135 | 135 | > 100000 | < 4 | – | – | – | –
9 | CC(C)(C)OC(=O)N1CCCN(CCc2cccc3c2CC(=O)N3)CC1 | – | – | > 100000 | < 4 | – | – | – | –
10 | CCCN(CCCNc1nc(N)n2nc(-c3ccco3)nc2n1)CCc1cccc2c1CC(=O)N2 | 912 | 912 | 88 | – | 89 | 0.153 | 1.29 | 0.198
11 | CC(C)(C)OC(=O)NC1CCN(CCc2cccc3c2CC(=O)N3)CC1 | – | – | > 100000 | < 4 | – | – | – | –
12 | Nc1nc(N2CCCN(CCc3cccc4c3CC(=O)N4)CC2)nc2nc(-c3ccco3)nn12.O=C(O)C(F)(F)F | 1480 | 1480 | > 100000 | < 4 | – | – | – | –
13 | O=C(O)C(F)(F)F.O=C1Cc2c(CCN3CCCNCC3)cccc2N1 | – | – | > 100000 | < 4 | – | – | – | –
14 | CCCN(CCCCCCNc1nc(N)n2nc(-c3ccco3)nc2n1)CCc1cccc2c1CC(=O)N2 | 1780 | 1780 | 38 | – | 77 | – | – | –
15 | CCCN1CCC[C@@H]2Cc3nc(N)ncc3C[C@H]21 [QUINELORANE] | – | – | – | 7.35 | – | – | – | –
16 | CN(CCCNc1nc(N)n2nc(-c3ccco3)nc2n1)CCc1cccc2c1CC(=O)N2 | 1120 | 1120 | 389 | – | 77 | – | – | –
17 | CCCN(CCCNC(=O)CCCC(=O)Oc1ccc(CCNc2nc(N)n3nc(-c4ccco4)nc3n2)cc1)CCc1cccc2c1CC(=O)N2 | 35 | 35.5 | 484 | – | 79 | – | – | –
18 | CCCN(CCCNC(=O)COc1ccc(CCNc2nc(N)n3nc(-c4ccco4)nc3n2)cc1)CCc1cccc2c1CC(=O)N2 | 63 | 63.1 | 148 | – | 88 | – | – | –
19 | CCCN(CCCNc1nc(Oc2ccc(CCNc3nc(N)n4nc(-c5ccco5)nc4n3)cc2)nc(N2CCOCC2)n1)CCc1cccc2c1CC(=O)N2.O=CO | 120 | 120 | 311 | – | 65 | 0.0061 | 3.64 | 0.0222
20 | CC(C)(C)OC(=O)N1CCN(CCc2cccc3c2CC(=O)N3)CC1 | – | – | > 100000 | < 4 | – | – | – | –
21 | CCCN(CCCNC(=O)CCCNC(=O)CCCOc1ccc(CCNc2nc(N)n3nc(-c4ccco4)nc3n2)cc1)CCc1cccc2c1CC(=O)N2 | 110 | 110 | 785 | – | 68 | – | – | –
22 | CCCN(CCCNC(=O)CCCOc1ccc(CCNc2nc(N)n3nc(-c4ccco4)nc3n2)cc1)CCc1cccc2c1CC(=O)N2 | 18 | 18.2 | 204 | – | 95 | – | – | –
23 | O=C1Cc2c(CCN3CCNCC3)cccc2N1 | – | – | > 100000 | < 4 | – | – | – | –
24 | CC(C)(C)OC(=O)N1CCC(Nc2nc(N)n3nc(-c4ccco4)nc3n2)CC1 | 1740 | 1740 | – | – | – | – | – | –
25 | Nc1nc(N2CCN(CCc3cccc4c3CC(=O)N4)CC2)nc2nc(-c3ccco3)nn12 | 59 | 58.9 | > 100000 | < 4 | – | 0.0563 | 1.07 | 0.0605
26 | NC1CCN(CCc2cccc3c2CC(=O)N3)CC1 | – | – | > 100000 | < 4 | – | – | – | –
